pIC50: −log10 of the molar value. Calls of active or inactive are those of the source. The rule behind the calls is not given here.
Legend:
[1] = target: Macrophage colony-stimulating factor 1 receptor (Homo sapiens) (UniProt P07333); experiment: Inhibition of recombinant human Fms (538 to end residues) at 1 uM using KKKSPGEYVNIEFG as substrate measured after 40 mins in presence of [gamma33P]ATP by scintillation counting method relative to control
[2] = target: Casein kinase I isoform gamma-2 (Homo sapiens) (UniProt P78368); experiment: Inhibition of recombinant human CK1gamma2 (18 to end residues) at 1 uM using KRRRALS(p)VASLPGL as substrate measured after 40 mins in presence of [gamma33P]ATP by scintillation counting method relative to control
[3] = target: G protein-coupled receptor kinase 6 (Homo sapiens) (UniProt P43250); experiment: Inhibition of recombinant full-length human GRK6 at 1 uM using casein as substrate measured after 40 mins in presence of [gamma33P]ATP by scintillation counting method relative to control
[4] = target: Serine/threonine-protein kinase ULK1 (Homo sapiens) (UniProt O75385); experiment: Inhibition of human ULK1 (1 to 314 residues) at 1 uM using casein as substrate measured after 40 mins in presence of [gamma33P]ATP by scintillation counting method relative to control
[5] = target: Serine/threonine-protein kinase Nek2 (Homo sapiens) (UniProt P51955); experiment: Inhibition of recombinant full-length human NEK2 at 1 uM using myelin basic protein as substrate measured after 40 mins in presence of [gamma33P]ATP by scintillation counting method relative to control
[6] = target: Mitogen-activated protein kinase 10 (Homo sapiens) (UniProt P53779); experiment: Inhibition of recombinant full-length human JNK3 at 1 uM using peptide as substrate measured after 40 mins in presence of [gamma33P]ATP by scintillation counting method relative to control
[7] = organism: Homo sapiens; experiment: Inhibition of recombinant full-length human PI3K p110alpha/p65alpha (1 to 571 residues) at 1 uM using phosphatidylinositol-4, 5-bisphosphate as substrate measured after 40 mins by HTRF assay relative to control
Procedure, shortened: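 Single-point inhibition at 1 µM was measured in the Eurofins KinaseProfiler panel. Values are the mean of two independent experiments.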

[8] = test system: A549; experiment: Inhibition of tumorsphere formation in human A549 cells after 2 weeks by microscopic analysis; format: functional, cell-based
[9] = target: Cytoplasmic tyrosine-protein kinase BMX (Homo sapiens) (UniProt P51813); experiment: Inhibition of full-length recombinant human BMX at 1 uM using poly(Glu, Tyr) 4:1 as substrate measured after 40 mins in presence of [gamma33P]ATP by scintillation counting method relative to control
Procedure, shortened: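 Percent inhibition of kinase activity at a single compound concentration, measured by the outsourced Eurofins KinaseProfiler panel. Values are the mean of two independent experiments.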

[10] = target: Insulin-like growth factor 1 receptor (Homo sapiens) (UniProt P08069); experiment: Inhibition of recombinant human activated IGF1R (959 to end residues) at 1 uM using KKKSPGEYVNIEFG as substrate measured after 40 mins in presence of [gamma33P]ATP by scintillation counting method relative to control
[11] = Intrinsic clearance in CD-1 mouse liver microsomes at 2 uM in presence of NADPH measured up to 1 hr by HPLC analysis; format: ADME, Microsome
[12] = target: Serine/threonine-protein kinase DCLK3 (Homo sapiens) (UniProt Q9C098); experiment: Inhibition of recombinant human DCAMKL3 (345 to end residues) at 1 uM using KKLNRTLSFAEPG as substrate measured after 40 mins in presence of [gamma33P]ATP by scintillation counting method relative to control
[13] = target: Cyclin-dependent kinase 9 (Homo sapiens) (UniProt P50750); conditions: 0.25 uM
[14] = target: Serine/threonine-protein kinase WNK2 (Homo sapiens) (UniProt Q9Y3S1); experiment: Inhibition of recombinant human WNK2 (166 to 489 residues) at 1 uM using MBP as substrate measured after 40 mins in presence of [gamma33P]ATP by scintillation counting method relative to control
[15] = test system: NCI-H1299; experiment: Antitumour activity against human H1299 cells xenografted in Balb/c mouse assessed as inhibition of tumour growth at 40 mg/kg, po administered for 21 days by digital caliper method relative to control; format: functional; conditions: 504 h, read-out: TGI
Procedure, shortened: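 Female nude mice, 6-8 weeks old, injected subcutaneously with 1×10^6 H1299 cells (100 µL of a 1×10^7/mL suspension in serum-free medium). At 100-120 mm3, randomized into groups of 5. Dosed orally each day for 21 days with drug dissolved in DMSO, or with vehicle. Caliper measurements and body weight taken every other day. Volume = short²×long×0.5. Growth inhibition based on change in volume relative to vehicle. Tumours weighed at the end.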

[16] = test system: Glycogen synthase kinase-3 alpha (Homo sapiens), P49840 [UNDEFINED MUTATION]; experiment: Inhibition of recombinant full-length human GSK3alpha (2 to end residues) S449A mutant at 1 uM using phospho GS2 peptide as substrate measured after 40 mins in presence of [gamma33P]ATP by scintillation counting method relative to control
[17] = test system: Hepatocyte growth factor receptor (Homo sapiens), P08581 [Y1230H]; experiment: Inhibition of recombinant human MET A1209G/V1290L/Y1248H mutant (974 to end residues) at 1 uM using KKKGQEEEYVFIE as substrate measured after 40 mins in presence of [gamma33P]ATP by scintillation counting method relative to control
[18] = target: Serine/threonine-protein kinase 4 (Homo sapiens) (UniProt Q13043); experiment: Inhibition of recombinant full-length human MST1 at 1 uM using KKSRGDYMTMQIG as substrate measured after 40 mins in presence of [gamma33P]ATP by scintillation counting method relative to control
[19] = test system: Phosphorylase b kinase gamma catalytic chain, liver/testis isoform (Homo sapiens), P15735 [F290L]; experiment: Inhibition of recombinant human PhKG2 F290L mutant (1 to 301 residues) at 1 uM using KKLNRTLSFAEPG as substrate measured after 40 mins in presence of [gamma33P]ATP by scintillation counting method relative to control
[20] = test system: SiHa; experiment: Antiproliferative activity against human SiHa cells assessed as inhibition of cell viability after 72 hrs by CCK-8 assay; format: functional, cell-based
Procedure, shortened: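 Cells kept at 37 °C, 5% CO2 in DMEM or RPMI-1640 with 10% FBS and 1% penicillin/streptomycin, then seeded at 3000 cells/well (adherent) or 10,000 cells/well (suspension). Exposed to a range of concentrations for 72 h. CCK-8 added for 1-4 h before reading A450. […] Three independent experiments.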

[21] = test system: A549; experiment: Induction of cell cycle arrest in human A549 cells assessed as accumulation at G2/M phase after 24 hrs by propidium iodide/RNase staining based flow cytometric analysis; format: functional
Procedure, shortened: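 A549 and H1299 plated at 5×10^5 cells/mL in 6-well plates, treated after adherence for 24 h. Washed with PBS, fixed overnight in ice-cold 75% ethanol, stained with propidium iodide plus RNase A for 30 min at 37 °C, analysed by flow cytometry for phase distribution. Means ± SD, three independent experiments.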

Chain of Casein kinase I isoform gamma-2 (Homo sapiens) (P78368 whole entry, looked up, canonical isoform): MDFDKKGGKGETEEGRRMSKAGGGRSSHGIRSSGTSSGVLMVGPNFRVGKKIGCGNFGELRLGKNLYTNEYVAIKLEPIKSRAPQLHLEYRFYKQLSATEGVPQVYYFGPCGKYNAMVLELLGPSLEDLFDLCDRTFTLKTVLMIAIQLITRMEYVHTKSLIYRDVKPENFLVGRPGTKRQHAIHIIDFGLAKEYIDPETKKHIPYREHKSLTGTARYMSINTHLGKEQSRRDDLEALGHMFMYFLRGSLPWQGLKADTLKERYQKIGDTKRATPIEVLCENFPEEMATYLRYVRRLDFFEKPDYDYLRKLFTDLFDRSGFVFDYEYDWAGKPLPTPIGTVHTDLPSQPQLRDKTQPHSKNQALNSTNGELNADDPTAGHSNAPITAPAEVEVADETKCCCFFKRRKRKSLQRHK
Chain of Mitogen-activated protein kinase 10 (Homo sapiens) (P53779 whole entry, the tested form may be a part): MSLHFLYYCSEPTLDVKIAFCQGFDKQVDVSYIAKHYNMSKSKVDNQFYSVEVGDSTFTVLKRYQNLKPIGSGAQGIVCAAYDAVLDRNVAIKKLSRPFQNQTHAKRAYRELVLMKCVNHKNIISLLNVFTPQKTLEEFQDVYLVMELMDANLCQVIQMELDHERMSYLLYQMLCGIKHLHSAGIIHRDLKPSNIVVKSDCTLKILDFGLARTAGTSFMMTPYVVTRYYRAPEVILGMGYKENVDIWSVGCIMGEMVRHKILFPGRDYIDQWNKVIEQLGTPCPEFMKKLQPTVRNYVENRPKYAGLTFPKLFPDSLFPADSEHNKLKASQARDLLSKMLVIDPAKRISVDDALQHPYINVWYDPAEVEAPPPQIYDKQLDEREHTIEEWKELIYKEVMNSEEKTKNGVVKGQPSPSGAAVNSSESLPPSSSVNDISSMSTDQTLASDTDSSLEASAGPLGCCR
Chain of Serine/threonine-protein kinase Nek2 (Homo sapiens) (P51955 whole entry): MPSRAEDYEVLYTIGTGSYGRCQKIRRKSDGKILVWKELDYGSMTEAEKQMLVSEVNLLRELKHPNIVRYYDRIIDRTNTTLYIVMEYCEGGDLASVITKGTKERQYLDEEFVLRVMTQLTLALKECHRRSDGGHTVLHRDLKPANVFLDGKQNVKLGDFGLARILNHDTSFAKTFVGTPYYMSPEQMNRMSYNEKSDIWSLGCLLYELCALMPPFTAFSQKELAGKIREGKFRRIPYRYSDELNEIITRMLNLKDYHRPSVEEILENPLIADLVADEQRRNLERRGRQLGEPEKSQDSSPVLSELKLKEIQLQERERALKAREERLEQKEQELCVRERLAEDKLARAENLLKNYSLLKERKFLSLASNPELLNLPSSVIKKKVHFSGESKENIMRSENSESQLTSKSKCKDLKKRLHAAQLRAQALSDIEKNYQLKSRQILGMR
Chain of G protein-coupled receptor kinase 6 (Homo sapiens) (P43250 whole entry, looked up, the tested form may be a part): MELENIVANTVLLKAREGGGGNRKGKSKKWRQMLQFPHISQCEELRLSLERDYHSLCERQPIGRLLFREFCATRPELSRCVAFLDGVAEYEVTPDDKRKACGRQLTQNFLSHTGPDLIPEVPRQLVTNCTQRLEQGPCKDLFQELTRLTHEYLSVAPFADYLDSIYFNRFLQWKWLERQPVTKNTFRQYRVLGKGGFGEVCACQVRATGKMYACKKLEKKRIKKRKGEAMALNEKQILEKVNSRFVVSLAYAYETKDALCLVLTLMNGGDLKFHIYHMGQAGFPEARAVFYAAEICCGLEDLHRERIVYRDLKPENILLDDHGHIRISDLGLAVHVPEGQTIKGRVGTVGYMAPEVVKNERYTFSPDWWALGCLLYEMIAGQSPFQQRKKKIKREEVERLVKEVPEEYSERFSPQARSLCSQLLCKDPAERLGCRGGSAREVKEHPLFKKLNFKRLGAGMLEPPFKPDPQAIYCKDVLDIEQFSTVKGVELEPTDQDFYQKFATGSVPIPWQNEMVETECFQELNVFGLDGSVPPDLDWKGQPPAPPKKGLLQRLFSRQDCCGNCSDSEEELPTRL
Chain of Serine/threonine-protein kinase ULK1 (Homo sapiens) (O75385 whole entry, the tested form may be a part): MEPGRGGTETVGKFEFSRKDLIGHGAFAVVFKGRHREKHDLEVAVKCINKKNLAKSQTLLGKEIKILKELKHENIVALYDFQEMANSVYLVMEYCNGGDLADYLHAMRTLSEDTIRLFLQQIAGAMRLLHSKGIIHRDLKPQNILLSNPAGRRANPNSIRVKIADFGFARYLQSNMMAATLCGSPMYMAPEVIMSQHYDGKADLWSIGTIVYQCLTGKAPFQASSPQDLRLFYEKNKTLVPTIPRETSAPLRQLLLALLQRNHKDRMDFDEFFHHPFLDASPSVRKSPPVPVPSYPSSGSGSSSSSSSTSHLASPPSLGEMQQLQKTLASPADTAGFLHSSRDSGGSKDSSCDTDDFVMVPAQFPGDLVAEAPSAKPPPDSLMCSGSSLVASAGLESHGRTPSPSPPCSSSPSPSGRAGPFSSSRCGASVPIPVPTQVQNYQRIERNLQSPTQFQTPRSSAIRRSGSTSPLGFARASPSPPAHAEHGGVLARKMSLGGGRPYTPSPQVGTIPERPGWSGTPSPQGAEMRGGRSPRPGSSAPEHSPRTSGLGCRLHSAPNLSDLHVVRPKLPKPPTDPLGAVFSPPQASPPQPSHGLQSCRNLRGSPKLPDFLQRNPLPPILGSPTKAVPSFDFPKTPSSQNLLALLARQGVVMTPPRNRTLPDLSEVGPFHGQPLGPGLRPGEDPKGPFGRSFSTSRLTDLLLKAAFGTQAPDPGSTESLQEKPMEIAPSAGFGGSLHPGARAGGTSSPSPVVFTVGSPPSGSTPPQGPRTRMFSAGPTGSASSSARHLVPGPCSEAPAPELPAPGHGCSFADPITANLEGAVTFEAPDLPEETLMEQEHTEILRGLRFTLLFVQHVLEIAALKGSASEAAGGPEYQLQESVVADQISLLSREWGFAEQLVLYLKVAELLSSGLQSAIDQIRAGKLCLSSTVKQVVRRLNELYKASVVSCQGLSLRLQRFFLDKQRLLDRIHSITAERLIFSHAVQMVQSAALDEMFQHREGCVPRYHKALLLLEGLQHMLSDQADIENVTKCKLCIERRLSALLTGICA
Chain of Phosphorylase b kinase gamma catalytic chain, liver/testis isoform (Homo sapiens), P15735 [F290L] (P15735 whole entry F290L, the tested form may be a part, canonical isoform): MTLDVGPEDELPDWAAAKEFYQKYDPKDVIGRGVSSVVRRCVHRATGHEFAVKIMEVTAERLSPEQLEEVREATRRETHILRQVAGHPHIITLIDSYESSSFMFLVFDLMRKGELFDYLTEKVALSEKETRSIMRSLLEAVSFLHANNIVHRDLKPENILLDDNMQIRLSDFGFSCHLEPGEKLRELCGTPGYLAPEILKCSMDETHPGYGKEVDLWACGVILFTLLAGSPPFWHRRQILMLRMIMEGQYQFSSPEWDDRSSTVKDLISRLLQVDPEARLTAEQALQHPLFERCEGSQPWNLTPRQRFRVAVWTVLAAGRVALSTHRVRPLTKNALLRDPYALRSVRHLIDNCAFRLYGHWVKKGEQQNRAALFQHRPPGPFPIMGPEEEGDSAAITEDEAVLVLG
Chain of Serine/threonine-protein kinase 4 (Homo sapiens) (Q13043 whole entry, the tested form may be a part, canonical isoform): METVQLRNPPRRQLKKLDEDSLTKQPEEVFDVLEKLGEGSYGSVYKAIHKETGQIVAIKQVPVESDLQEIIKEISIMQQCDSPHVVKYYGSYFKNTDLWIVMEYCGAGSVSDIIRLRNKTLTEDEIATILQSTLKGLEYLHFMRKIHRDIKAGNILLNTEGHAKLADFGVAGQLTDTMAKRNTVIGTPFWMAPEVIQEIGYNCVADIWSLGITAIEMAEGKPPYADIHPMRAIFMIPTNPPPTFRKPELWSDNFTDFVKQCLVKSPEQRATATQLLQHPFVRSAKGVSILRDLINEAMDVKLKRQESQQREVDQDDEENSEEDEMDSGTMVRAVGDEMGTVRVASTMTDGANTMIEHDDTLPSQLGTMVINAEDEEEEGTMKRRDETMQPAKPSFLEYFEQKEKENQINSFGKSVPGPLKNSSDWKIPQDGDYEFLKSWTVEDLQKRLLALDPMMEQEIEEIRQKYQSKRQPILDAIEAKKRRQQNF
Chain of Serine/threonine-protein kinase DCLK3 (Homo sapiens) (Q9C098 whole entry): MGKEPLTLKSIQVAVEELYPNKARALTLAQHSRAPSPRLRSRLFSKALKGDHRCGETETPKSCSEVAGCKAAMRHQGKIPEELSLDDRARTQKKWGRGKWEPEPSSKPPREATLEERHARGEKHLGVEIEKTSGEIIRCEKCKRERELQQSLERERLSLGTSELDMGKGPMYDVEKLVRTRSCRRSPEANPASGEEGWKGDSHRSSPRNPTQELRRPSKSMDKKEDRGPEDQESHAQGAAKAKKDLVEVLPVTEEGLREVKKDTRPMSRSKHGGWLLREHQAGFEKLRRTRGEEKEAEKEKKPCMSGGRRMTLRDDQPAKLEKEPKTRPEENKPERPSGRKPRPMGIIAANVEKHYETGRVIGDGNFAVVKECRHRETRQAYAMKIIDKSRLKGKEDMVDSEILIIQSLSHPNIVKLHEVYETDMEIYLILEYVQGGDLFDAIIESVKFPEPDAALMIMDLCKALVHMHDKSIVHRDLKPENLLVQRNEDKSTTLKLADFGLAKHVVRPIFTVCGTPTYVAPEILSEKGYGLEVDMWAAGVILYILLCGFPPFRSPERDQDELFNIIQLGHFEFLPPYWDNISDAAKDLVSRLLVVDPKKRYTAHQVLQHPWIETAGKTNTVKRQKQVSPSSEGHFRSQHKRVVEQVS
Chain of Glycogen synthase kinase-3 alpha (Homo sapiens), P49840 [UNDEFINED MUTATION] (P49840 whole entry, looked up, stated change not applied): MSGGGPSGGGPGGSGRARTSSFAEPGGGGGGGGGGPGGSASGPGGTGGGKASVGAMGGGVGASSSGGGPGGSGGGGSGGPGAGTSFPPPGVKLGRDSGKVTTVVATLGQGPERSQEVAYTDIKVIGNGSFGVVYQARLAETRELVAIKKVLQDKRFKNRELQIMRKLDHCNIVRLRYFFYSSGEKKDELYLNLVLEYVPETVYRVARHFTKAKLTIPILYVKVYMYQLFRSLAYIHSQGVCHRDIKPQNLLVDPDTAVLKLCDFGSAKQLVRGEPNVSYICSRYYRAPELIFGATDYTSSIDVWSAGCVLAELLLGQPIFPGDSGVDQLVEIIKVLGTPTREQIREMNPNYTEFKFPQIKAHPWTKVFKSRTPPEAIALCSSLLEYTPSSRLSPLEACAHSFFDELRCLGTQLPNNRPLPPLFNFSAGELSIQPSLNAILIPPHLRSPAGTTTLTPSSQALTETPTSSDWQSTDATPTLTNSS

CN(C)C(=O)c1cc2cnc(Nc3ccc(NC(=O)CCCCCCCN=C=S)cc3)nc2n1C1CCCC1
inhibition [1]: 68% | inhibition [2]: 20% | inhibition [3]: 5% | inhibition [4]: -3% | inhibition [5]: 13% | inhibition [6]: 85% | inhibition [7]: 1% | inhibition [8]: Dose-dependent effect | inhibition [9]: 90% | inhibition [10]: 0% | CLH [11]: 100 µL/min/mg | inhibition [12]: 9% | inhibition [13]: Active | inhibition [14]: 4% | inhibition in vivo at 40 mg/kg [15]: 89.7% | inhibition [16]: 17% | inhibition [17]: 62% | inhibition [18]: 17% | inhibition [19]: 28% | pIC50 [20]: 5.74 | Activity [21]: Dose-dependent effect

Source: ChEMBL document CHEMBL4376814, “Novel cyclin-dependent kinase 9 (CDK9) inhibitor with suppression of cancer stemness activity against non-small-cell lung cancer” (Eur J Med Chem, 2019)
